Experiments:
[1] = molecular target: T1, Purine nucleoside phosphorylase (Homo sapiens, UniProt P00491); assay: Competitive inhibition of PNP in human OPM2 cells using MSEG as substrate by Dixon-plot analysis; assay type: cell-based, OPM-2
T1 sequence (P00491 whole entry): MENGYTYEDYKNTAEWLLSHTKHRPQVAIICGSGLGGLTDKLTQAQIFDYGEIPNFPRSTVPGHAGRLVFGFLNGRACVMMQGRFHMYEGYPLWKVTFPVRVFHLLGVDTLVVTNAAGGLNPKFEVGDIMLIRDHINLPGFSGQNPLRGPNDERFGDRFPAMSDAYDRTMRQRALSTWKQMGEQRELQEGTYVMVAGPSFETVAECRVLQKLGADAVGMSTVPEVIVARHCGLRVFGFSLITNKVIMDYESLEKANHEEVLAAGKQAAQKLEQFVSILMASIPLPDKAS

[2] = molecular target: T1, Purine nucleoside phosphorylase; assay: Competitive inhibition of PNP in human MC116 cells using MSEG as substrate by Dixon-plot analysis; assay type: cell-based
[3] = molecular target: T1, Purine nucleoside phosphorylase; assay: Competitive inhibition of PNP in human SU-DHL-1 cells using MSEG as substrate by Dixon-plot analysis; assay type: cell-based
[4] = molecular target: T1, Purine nucleoside phosphorylase; assay: Competitive inhibition of PNP in human Jurkat cells using MSEG as substrate by Dixon-plot analysis; assay type: cell-based
[5] = molecular target: T1, Purine nucleoside phosphorylase; assay: Competitive inhibition of PNP in human AML cells obtained from patients using MSEG as substrate by Dixon-plot analysis; assay type: cell-based
[6] = molecular target: T1, Purine nucleoside phosphorylase; assay: Competitive inhibition of PNP in human K562 cells using MSEG as substrate by Dixon-plot analysis; assay type: cell-based
[7] = molecular target: T1, Purine nucleoside phosphorylase; assay: Competitive inhibition of PNP in human MINO cells using MSEG as substrate by Dixon-plot analysis; assay type: cell-based
[8] = molecular target: T1, Purine nucleoside phosphorylase; assay: Competitive inhibition of human recombinant PNP using MSEG as substrate by Dixon-plot analysis
In short: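 Human recombinant PNP. Assay mix was 50 mM Tris pH 7.5 with MESG at 40 or 80, constant 500 phosphate and inhibitor 0–500 nM. Enzyme addition started phosphorolysis, read at 360 nm for 5–7 min from initial rates. Ki was taken from Dixon plots (1/v vs [I]) over three independent measurements.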

[9] = molecular target: T1, Purine nucleoside phosphorylase; assay: Competitive inhibition of PNP in human RPMI8226 cells using MSEG as substrate by Dixon-plot analysis; assay type: cell-based, RPMI-8226
[10] = molecular target: T1, Purine nucleoside phosphorylase; assay: Competitive inhibition of PNP in human PBMC using MSEG as substrate by Dixon-plot analysis
[11] = molecular target: T1, Purine nucleoside phosphorylase; assay: Competitive inhibition of PNP in human DoHH2 cells using MSEG as substrate by Dixon-plot analysis; assay type: cell-based
[12] = molecular target: T1, Purine nucleoside phosphorylase; assay: Inhibition of human recombinant PNP using MSEG as substrate preincubated with inhibitor within 10 to 20 mins measured after 5 mins by HPLC analysis
In short: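 Recombinant human PNP (0.002 units) preincubated with inhibitor (0–250 nM) in 50 mM Tris pH 7.5 at 20 C for 0, 10 or 20 min. Then phosphate (final 500 µM) and MESG (final 20 µM) added; incubated 2 and 5 min at 25 C, aliquots quenched with HCl. MESG phosphorolysis measured by HPLC; activity expressed relative to no-inhibitor assays.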

[13] = molecular target: T1, Purine nucleoside phosphorylase; assay: Competitive inhibition of PNP in human HBL2 cells using MSEG as substrate by Dixon-plot analysis; assay type: cell-based
[14] = molecular target: T1, Purine nucleoside phosphorylase; assay: Competitive inhibition of PNP in human CML cells obtained from patients using MSEG as substrate by Dixon-plot analysis; assay type: cell-based
[15] = molecular target: T1, Purine nucleoside phosphorylase; assay: Competitive inhibition of PNP in human HBL2 tumor cells using MSEG as substrate by Dixon-plot analysis; assay type: cell-based

Row | Ki [1] | Ki [2] | Ki [3] | Ki [4] | Ki [5] | Ki [6] | Ki [7] | Ki [8] | Ki [9] | Ki [10] | Ki [11] | IC50 [12] | Ki [13] | Ki [14] | Ki [15] | SMILES
1 | 16 nM | 11 nM | 11 nM | 10 nM | 12 nM | 10 nM | 10 nM | 7 nM | 20 nM | 10 nM | 6 nM | 10 nM | 16 nM | 14 nM | 24 nM | Nc1nc2c(ncn2[C@@H]2CN(C(=O)P(=O)(O)O)C[C@@H]2O)c(=O)[nH]1
2 | 78 nM | 50 nM | 38 nM | 16 nM | 60 nM | 60 nM | 30 nM | 25 nM | 50 nM | 20 nM | 50 nM | – | 98 nM | 77 nM | 100 nM | Nc1nc2c(ncn2[C@H]2CCN(C(=O)P(=O)(O)O)C2)c(=O)[nH]1

Reference: ChEMBL document CHEMBL2021821, “N-phosphonocarbonylpyrrolidine derivatives of guanine: a new class of bi-substrate inhibitors of human purine nucleoside phosphorylase” (J Med Chem, 2012)
